The results in this text go back to ChEMBL document CHEMBL1133434, “Novel retinoic acid receptor alpha agonists: syntheses and evaluation of pyrazole derivatives” (Bioorg Med Chem Lett, 2000).

In one experiment the test system is HL-60. The experiment in a line: Effective dose for induction of HL-60 cell differentiation. Format: functional, Homo sapiens. The procedure, abridged:
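HL-60 cells treated with retinoid. Differentiation scored by the CD11b marker. Activity expressed relative to ATRA, as EC30/ATRA EC30.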

The target of experiment [1] is T1, Retinoic acid receptor gamma (Homo sapiens) (UniProt P13631).
T1 sequence (whole entry): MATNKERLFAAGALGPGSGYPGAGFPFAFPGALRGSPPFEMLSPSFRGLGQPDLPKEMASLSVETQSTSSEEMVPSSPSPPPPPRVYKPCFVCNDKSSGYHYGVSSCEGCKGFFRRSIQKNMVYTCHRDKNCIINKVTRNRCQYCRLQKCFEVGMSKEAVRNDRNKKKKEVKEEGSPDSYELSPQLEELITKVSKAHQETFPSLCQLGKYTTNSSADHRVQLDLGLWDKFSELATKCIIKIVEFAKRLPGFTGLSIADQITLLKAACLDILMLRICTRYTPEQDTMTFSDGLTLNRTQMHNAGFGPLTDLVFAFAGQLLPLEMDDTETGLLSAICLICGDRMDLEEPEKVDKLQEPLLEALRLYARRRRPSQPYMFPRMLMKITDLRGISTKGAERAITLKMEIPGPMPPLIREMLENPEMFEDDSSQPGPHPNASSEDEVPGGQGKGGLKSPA
Put plainly: Relative transcriptional activation in CV-1 cells expressing RAR gamma receptor compared to ATRA. As to conditions: Cercopithecidae. Format: functional, cell-based.

Experiment [2] has as its target T2, Retinoic acid receptor beta (Homo sapiens) (UniProt P10826).
T2 sequence (whole entry): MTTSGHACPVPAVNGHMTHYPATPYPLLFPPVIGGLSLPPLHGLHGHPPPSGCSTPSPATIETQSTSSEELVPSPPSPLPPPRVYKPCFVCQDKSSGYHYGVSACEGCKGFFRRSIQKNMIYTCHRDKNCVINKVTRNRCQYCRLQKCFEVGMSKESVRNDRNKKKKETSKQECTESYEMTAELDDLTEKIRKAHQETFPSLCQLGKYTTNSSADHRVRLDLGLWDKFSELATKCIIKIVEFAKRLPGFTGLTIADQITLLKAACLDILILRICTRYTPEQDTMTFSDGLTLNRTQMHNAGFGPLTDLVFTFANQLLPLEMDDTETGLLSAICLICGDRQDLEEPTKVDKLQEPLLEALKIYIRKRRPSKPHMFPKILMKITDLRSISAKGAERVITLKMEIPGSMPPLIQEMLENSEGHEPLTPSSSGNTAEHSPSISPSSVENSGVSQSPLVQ
The experiment in a line: Inhibition of [3H]ATRA-Hl60 binding to Retinoic acid receptor beta relative to ATRA. In short, it runs like this: (§1)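 Competitive binding at individual RAR subtypes, run with [3H]ATRA as radioligand. Affinity is given as IC50 relative to that of ATRA.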

Experiment [3] addresses T2, Retinoic acid receptor beta (Homo sapiens). Put plainly: Relative transcriptional activation in CV-1 cells expressing RAR beta receptor compared to ATRA. Format: functional, cell-based. Conditions: Cercopithecidae.
In experiment [4] the target is T3, Retinoic acid receptor alpha (Homo sapiens) (UniProt P10276).
T3 sequence (whole entry): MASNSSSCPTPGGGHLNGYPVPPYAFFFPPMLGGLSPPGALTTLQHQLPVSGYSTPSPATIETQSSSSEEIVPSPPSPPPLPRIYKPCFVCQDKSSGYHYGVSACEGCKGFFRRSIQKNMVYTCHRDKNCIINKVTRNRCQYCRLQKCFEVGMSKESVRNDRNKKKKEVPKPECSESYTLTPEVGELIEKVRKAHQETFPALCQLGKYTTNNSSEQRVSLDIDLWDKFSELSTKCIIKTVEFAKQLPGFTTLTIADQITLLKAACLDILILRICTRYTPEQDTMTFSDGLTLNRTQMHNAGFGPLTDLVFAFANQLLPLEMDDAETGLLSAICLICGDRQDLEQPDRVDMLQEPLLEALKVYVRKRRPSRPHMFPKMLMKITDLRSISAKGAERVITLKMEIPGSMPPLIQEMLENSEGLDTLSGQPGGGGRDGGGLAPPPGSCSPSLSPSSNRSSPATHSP
Put plainly: Relative transcriptional activation in CV-1 cells expressing RAR alpha receptor compared to ATRA. Format: functional, cell-based. As to conditions: Cercopithecidae.

Experiment [5] addresses T1, Retinoic acid receptor gamma (Homo sapiens). The experiment in a line: Inhibition of [3H]ATRA-Hl60 binding to Retinoic acid receptor gamma relative to ATRA. The procedure, abridged:
as §1

For experiment [6] the target is unchanged. Put plainly: Inhibition of [3H]ATRA-Hl60 binding to Retinoic acid receptor gamma relative to ATRA; Not detectable. The procedure, abridged: as §1
For experiment [7], the target named is T2, Retinoic acid receptor beta (Homo sapiens). The experiment in a line: Inhibition of [3H]ATRA-Hl60 binding to Retinoic acid receptor beta relative to ATRA; Not detectable. The procedure, abridged:
as §1

The target is the same in experiment [8]. Put plainly: Relative transcriptional activation in CV-1 cells expressing RAR beta receptor compared to ATRA; Not detectable. Format: functional, cell-based. Conditions: Cercopithecidae.
The target of experiment [9] is T3, Retinoic acid receptor alpha (Homo sapiens). The experiment in a line: Relative transcriptional activation in CV-1 cells expressing RAR alpha receptor compared to ATRA; Not detectable. Format: functional, cell-based. Conditions: Cercopithecidae.
The target of experiment [10] is T1, Retinoic acid receptor gamma (Homo sapiens). The experiment in a line: Relative transcriptional activation in CV-1 cells expressing RAR gamma receptor compared to ATRA; Not detectable. Format: functional, cell-based. Conditions: Cercopithecidae.

In the experiment on HL-60, `CC1=C(/C=C/C(C)=C/C=C/C(C)=C/C(=O)O)C(C)(C)CCC1` [TRETINOIN] displayed an ED30 of 1.5 nM.

For `CC(C)c1cc(-c2ccc(-c3ccc(C(=O)O)cc3)[nH]2)nn1C(C)(C)C`, the figures for the Relative EC30 in experiment [1], in experiment [3] and in experiment [4] were 2.3 nM, 0.63 nM and 0.22 nM, respectively. Also, the values for the Relative IC50 in [2] and in experiment [5] were 110 nM and 70 nM, respectively. Moreover, the ED30 in the experiment on HL-60 was determined as 0.05 nM.

In the case of `CC(C)c1cc(-c2ccc(-c3ccc(C(=O)O)cc3)[nH]2)nn1CC(F)(F)F`, the results for the Relative EC30 in [1], in [3] and in experiment [4] were 88 nM, 15 nM and 1 nM, respectively. For the same molecule, the Relative IC50 in experiment [6] and in experiment [7] was greater than 1000 nM in each case. This molecule also yielded an ED30 in the experiment on HL-60 of 0.62 nM.

In the case of `Cc1ccc(C)c(-n2nc(-c3ccc(-c4ccc(C(=O)O)cc4)[nH]3)cc2C(C)C)c1`, the Relative EC30 in experiment [8], in experiment [9] and in experiment [10] was greater than 10000 nM throughout. In addition, the Relative IC50 in [6] and in [7] was greater than 1000 nM in each case. The same molecule registered an ED30 in the experiment on HL-60 greater than 10000 nM.

For `CC(C)c1cc(-c2ccc(-c3ccc(C(=O)O)cc3)[nH]2)nn1C(C)C`, the Relative EC30 in experiment [1] stood at 14 nM; in [3], 1.8 nM; in experiment [4] it was 0.19 nM. Further, the values for the Relative IC50 in [2] and in experiment [6] were 660 nM and greater than 1000 nM, respectively. In the experiment on HL-60, the ED30 came to 0.27 nM.
